Reference: article PMC4435052 (Combinatorial Chemistry & High Throughput Screening, 2015)
“Also recorded” adds a separate entry of the source.

Columns and labels:
RWPE-1 cells = experiment: Cell viability dose response in slow growing cells; assay type: cell-based, human; settings: 72 h dose response 5-80 µM
In short: (§1)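 Cells cultured in EMEM, DMEM or RPMI 1640 with 10% FBS, seeded at 1,600 cells/well 6-12 h before treatment. Exposed up to 72 h to test compound (5-80 µM), DMSO as negative control, or 20 µM benzethonium chloride as kill control. CellTox Green in medium; live imaging gave toxicity (green fluorescence) and proliferation (phase-contrast confluency). Replicate sets.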

[1] = target: T1, p50RhoGAP(205-439) GAP domain (Mus musculus, UniProt Q5FWK3); experiment: Selectivity GAP activity assay with p50RhoGAP GAP domain; assay type: biochemical
T1 sequence (Q5FWK3 205-439): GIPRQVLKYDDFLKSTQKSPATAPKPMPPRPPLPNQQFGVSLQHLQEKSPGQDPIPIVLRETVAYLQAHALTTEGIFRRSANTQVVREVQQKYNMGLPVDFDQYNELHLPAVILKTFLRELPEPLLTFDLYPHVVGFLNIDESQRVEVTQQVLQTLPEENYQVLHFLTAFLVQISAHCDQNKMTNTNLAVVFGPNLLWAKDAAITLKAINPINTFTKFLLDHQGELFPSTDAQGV
In short: (§2)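 Same buffer as the primary assay: Rac1(F28L) 600 nM, 150 µM GTP, 2% DMSO, 2 h at room temperature. GAP domain is BCR(1010-1271) at 200 nM or p50RhoGAP(205-439) at 50 nM, doses set for similar signal window. Test compound at 0.1-100 µM, with or without pre-incubation before GTP start. Read-out is ADP Hunter Plus fluorescence (ex 530/em 590 nm), normalized to plate controls.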

HeLa cells [2] = experiment: Immunofluorescence analysis of cell division morphology; assay type: cell-based, human; settings: 25 µM, 48 h
In short: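 HeLa cells on fibronectin-coated coverslips, treated 3-48 h with DMSO or 25 µM test compound. Fixed in ice-cold methanol and stained with mouse anti-α-tubulin and goat anti-MgcRacGAP. Detected with Alexa Fluor 488 and 647 secondaries; DAPI-containing mountant. Imaged by widefield fluorescence microscopy.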

MDA-MB-231 cells [3] = experiment: Scratch-wound Matrigel invasion; assay type: cell-based, human; settings: 10-40 µM, increasing concentrations
In short: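 MDA-MB-231 cells at 40,000/well on Matrigel-precoated plates. After 16 h, near-confluent monolayers scratched, washed and overlaid with Matrigel (8 mg/mL). After 30 min at 37°C, medium with DMSO or test compound (10-40 µM final) added. Scratch-wound imaging followed; relative wound density computed per image; n=4.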

[4] = target: MgcRacGAP GAP activity on wild type Rac1 (Homo sapiens, UniProt Q9H0H5); experiment: Single turnover GAP assay with GTP-loaded wild type Rac1; assay type: biochemical; settings: GTP-loaded wild type Rac1, 50 µM
MDA-MB-231 cells [5] = experiment: Cytotoxicity, CellTox Green live cell imaging; assay type: cell-based, human
In short: as §1

A549 cells [6] = experiment: FUCCI cell cycle reporter assay; assay type: cell-based, human; settings: 80 µM, from 6 h after exposure
In short: (§3)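 A549 cells at 50,000/well received Premo gemini-GFP (G2/M) and Cdt-RFP (G1/S) 1:1 24 h after plating. After overnight incubation, replated at 1,600 cells/well. Imaged hourly by phase contrast, green and red fluorescence. 14 h later given 80 µM test compound, DMSO, or 20 µM benzethonium chloride, then followed hourly.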

[7] = target: MgcRacGAP(345-618) GAP domain (Homo sapiens, UniProt Q9H0H5); experiment: Primary biochemical GAP activity assay, Rac1
In short: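 Rac1(F28L) 600 nM with MgcRacGAP(345-618) at 2 nM in 15 mM Hepes pH 7.5, 20 mM NaCl, 1 mM EGTA, 0.02% Tween 20, 0.1 mg/mL BSA, 2% DMSO, 150 µM GTP; 2 h at room temperature. GDP detected by ADP Hunter Plus at half volumes (resorufin ex 530/em 590 nm). Test compound at 0.1-100 µM, with or without protein pre-incubation before GTP; n=8; control-normalized, fits constrained 0-100%.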

HeLa cells [8] = assay type: cell-based, human
In short: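 HeLa cells synchronized by double thymidine block: 2 mM thymidine at plating for 19 h, three PBS washes, release into fresh medium, second 2 mM block 9 h later, washed after 16 h. Released with or without test compound (10-80 µM) or nocodazole (165 nM). Tracked by live-cell phase imaging for cell rounding and death.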

A549 cells [9] = experiment: Cytotoxicity by live cell imaging; assay type: cell-based, human; settings: 80 µM
In short: as §3

[10] = target: MgcRacGAP-stimulated activity of wild type Rac1 (Homo sapiens, UniProt Q9H0H5); experiment: Multiple-turnover GTPase assay with wild type Rac1; assay type: biochemical; settings: wild type Rac1, data not shown
In short: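 Wild-type Rac1 […] in the 2x mix, combined with test compound in GTPase/GAP buffer. MgcRacGAP serially diluted in (0.1-100 nM) and held 2 h at room temperature. Started with 2x GTP (10 µM) and run 2 h more. Remaining GTP read by GTPase-Glo reagent (30 min), then detection solution; luminescence read after 10 min.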

[11] = system: essential replicative helicase of Staphylococcus aureus; settings: 80 µM, ref PubChem AID 485395; cited from earlier work
Rac1-MgcRacGAP complex = Rac1-MgcRacGAP complex (Homo sapiens, UniProt P63000+Q9H0H5, Q61L); experiment: MgcRacGAP - Rac1 Q61L binding assay, bio-layer interferometry; settings: 12.5-50 µM, dose dependent
A549 cells [12] = experiment: Cellular movement, tracking of individual cells in 2D culture; assay type: cell-based, human; settings: 25 µM, 24 h
In short: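 A549 cells seeded at 10,000/well and given DMSO or 25 µM test compound 6 h later. Imaged every 5 min with a 20x objective for 24 h. Randomly chosen cells tracked individually to trace movement in 2D.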

[13] = target: T2, BCR(1010-1271) GAP domain (Homo sapiens, UniProt P11274); experiment: Counter/selectivity GAP activity assay with BCR GAP domain in place of MgcRacGAP; assay type: biochemical
T2 sequence (P11274 1010-1271): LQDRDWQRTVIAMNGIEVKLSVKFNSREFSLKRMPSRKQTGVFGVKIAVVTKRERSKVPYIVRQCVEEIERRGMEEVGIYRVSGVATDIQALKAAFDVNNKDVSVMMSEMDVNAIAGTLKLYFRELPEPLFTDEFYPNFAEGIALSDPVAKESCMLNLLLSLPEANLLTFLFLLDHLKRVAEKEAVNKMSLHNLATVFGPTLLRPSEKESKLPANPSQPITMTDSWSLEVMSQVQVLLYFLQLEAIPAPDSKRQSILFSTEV
In short: as §2

MDA-MB-231 cells [14] = experiment: Cell proliferation by live cell imaging; assay type: cell-based, human
In short: as §1

A549 cells [15] = assay type: cell-based, human; settings: 25 µM
In short: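 A549 cells in chamber slides, treated 3-48 h with DMSO or 25 µM test compound. Stained with phalloidin, Hoechst 33342, anti-α-tubulin and anti-MgcRacGAP. Cells scored as normal (mononuclear), mitotic (rounded), multinuclear or dead in at least eight random fields per condition. Reported as average percentage per time point.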

[16] = dose response 0.1-100 µM, no pre-incubation
[17] = proteins pre-incubated with compound before GTP addition
[18] = prolonged periods of time, data not shown

Sequence of MgcRacGAP(345-618) GAP domain (Q9H0H5 345-618): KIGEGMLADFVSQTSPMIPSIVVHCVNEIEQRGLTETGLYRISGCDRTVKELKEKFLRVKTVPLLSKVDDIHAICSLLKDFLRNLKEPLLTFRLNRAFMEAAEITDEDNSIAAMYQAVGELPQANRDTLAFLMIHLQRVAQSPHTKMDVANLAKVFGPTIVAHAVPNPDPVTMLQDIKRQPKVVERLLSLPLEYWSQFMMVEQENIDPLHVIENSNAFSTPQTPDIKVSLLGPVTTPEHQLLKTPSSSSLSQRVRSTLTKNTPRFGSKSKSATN
Sequence of Rac1-MgcRacGAP complex (Q9H0H5 345-618, stated change not applied, one chain of several): as the sequence (Q9H0H5 345-618) above
Sequence of MgcRacGAP-stimulated activity of wild type Rac1 (Q9H0H5 345-618): as above
Sequence of MgcRacGAP GAP activity on wild type Rac1 (Q9H0H5 345-618): as above

## Cl.Cl.c1cc2cc(C3=NCCN3)ccc2cc1C1=NCCN1 [MINC1, 2,6-bis(4,5-dihydro-1H-imidazol-2-yl)naphthalene dihydrochloride]
RWPE-1 cells
  effect on cell viability in slow growing cells: negligible effects on cell viability
[1]; [16]
  activity towards p50RhoGAP: no detectable activity
[1]; [17]
  activity towards p50RhoGAP, pre-incubation: no detectable activity
HeLa cells [2]
  multinucleated cells versus control: showed more multinucleated cells
MDA-MB-231 cells [3]
  wound-healing rate: decreased wound-healing rates; also recorded: decreasing ability to migrate
[4]
  effect on MgcRacGAP GAP activity, single turnover assay: no effect
MDA-MB-231 cells [5]; [18]
  concentration at which cell death was observed: 80 µM
MDA-MB-231 cells [5]; ≥20 µM, highly proliferative cells
  cell toxicity at concentrations that stop proliferation: without detectable cell toxicity
A549 cells [6]
  cell cycle state: arrested in G2/M-phase
[7]
  maximum inhibition reached by dose response curves: 80-90%
[7]; IC50 MgcRacGAP, dose response 0.1-100 µM, no pre-incubation
  IC50: 15 ± 5 µM
[7]; dose response, no pre-incubation
  Hill slope: 0.9
[7]; [17]
  Hill slope, pre-incubation: 0.7
HeLa cells [8]; after compound addition
  time to cell rounding, non-synchronized cells: approximately 3 h
HeLa cells [8]; after release from double thymidine block
  time to cell rounding, synchronized cells: 8 to 10 h
HeLa cells [8]; [18]
  concentration at which cell death was observed: 80 µM
A549 cells [9]
  tolerance of high concentration: could tolerate such high concentrations
[10]
  inhibition of MgcRacGAP-stimulated activity, multiple-turnover assay: did not detect any notable inhibition
[11]
  reported bioactivity: marginal activity
Rac1-MgcRacGAP complex
  dissociation of Rac1-MgcRacGAP complex: slowed down the dissociation process; also recorded: decreased dissociation rate
A549 cells [12]
  cell motility: lost almost all motility
[13]; [16]
  activity towards BCR: no detectable activity
[13]; [17]
  activity towards BCR, pre-incubation: no detectable activity
MDA-MB-231 cells [14]; Homo sapiens, MDA-MB-231, 48 h, read-out: IC50 cell proliferation
  IC50: 17 µM
MDA-MB-231 cells [14]; highly proliferative cells
  concentration that caused cell proliferation to cease: ≥ 20 µM
A549 cells [15]
  time of peak of cells with mitotic phenotype: ≤ 9 h
A549 cells [15]; during 24h treatment
  percentage of multinucleated cells: increased over time
